ChEMBL document CHEMBL4732214, “Highly Selective Y Receptor Antagonist Binds in an Allosteric Binding Pocket” (J Med Chem, 2021)
The source made the active and inactive calls. No cut-off for these calls is given here.

Key:
[1] = target: T1, Neuropeptide Y receptor type 1 (Mus musculus) (UniProt Q04573); assay: Allosteric antagonist activity at NPY1R in mouse descending colon mucosa assessed as reduction in PYY-induced ion transport at 30 uM by electrophysiology
T1 sequence (whole entry): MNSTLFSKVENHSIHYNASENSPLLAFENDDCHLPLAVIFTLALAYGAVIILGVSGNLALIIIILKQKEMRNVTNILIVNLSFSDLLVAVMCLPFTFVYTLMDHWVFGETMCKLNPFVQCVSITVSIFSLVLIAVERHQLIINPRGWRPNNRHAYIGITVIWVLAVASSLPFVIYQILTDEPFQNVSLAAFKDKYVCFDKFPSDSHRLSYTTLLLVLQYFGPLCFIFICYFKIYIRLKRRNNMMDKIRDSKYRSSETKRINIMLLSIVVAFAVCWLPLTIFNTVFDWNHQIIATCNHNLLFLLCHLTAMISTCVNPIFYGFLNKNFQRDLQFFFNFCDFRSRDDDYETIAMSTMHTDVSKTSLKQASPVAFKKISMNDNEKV

COS7 [2] = assay: Allosteric antagonist activity at human NPY4R F7.35 position mutant expressed in COS7 cells co-expressing Gqi5-alpha assessed as inhibition of PP-induced Ca2+ flux by Fluo-2 AM dye based fluorescent assay; type: cell-based
How it was run: (§1)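 COS7 cells transiently cotransfected overnight with 3 μg receptor-eYFP variant plasmid and 1 μg Δ6Gαqi4myr, reseeded next day. Fluo2-AM (2.4 μM) Ca²⁺ assay in HBSS/HEPES/probenecid pH 7.4. Compound concentration series added after 20 s baseline, PP at EC80 added 110 s later. Responses as x-fold over basal, normalized to 1 μM PP. N ≥ 3.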

[3] = target: Neuropeptide Y receptor type 4 (Mus musculus); assay: Allosteric antagonist activity at NPY4R in mouse descending colon mucosa assessed as reduction in rPP-induced ion transport by electrophysiology
COS7 [4] = assay: Allosteric antagonist activity at human NPY4R W2.70 position mutant expressed in COS7 cells co-expressing Gqi5-alpha assessed as inhibition of PP-induced Ca2+ flux by Fluo-2 AM dye based fluorescent assay; type: cell-based
How it was run: as §1

[5] = target: T2, Neuropeptide Y receptor type 4 (Homo sapiens, UniProt P50391); assay: Allosteric antagonist activity at […]-tagged human NPY4R expressed in COS7 cells co-expressing Gqi5-alpha assessed as inhibition of PP-induced Ca2+ flux by Fluo-2 AM dye based fluorescent assay; type: functional, cell-based; conditions: filed as allosteric antagonist
COS7 [6] = assay: Allosteric antagonist activity at human NPY4R S3.28 position mutant expressed in COS7 cells co-expressing Gqi5-alpha assessed as inhibition of PP-induced Ca2+ flux by Fluo-2 AM dye based fluorescent assay; type: cell-based
How it was run: as §1

COS7 [7] = assay: Allosteric antagonist activity at human NPY4R Y1.39 position mutant expressed in COS7 cells co-expressing Gqi5-alpha assessed as inhibition of PP-induced Ca2+ flux by Fluo-2 AM dye based fluorescent assay; type: cell-based; conditions: dose 15.0 µM
How it was run: as §1

[8] = target: T3, Neuropeptide Y receptor type 2 (Mus musculus) (UniProt P97295); assay: Allosteric antagonist activity at NPY2R in mouse descending colon mucosa assessed as reduction in PYY-induced ion transport at 0.3 to 30 uM by electrophysiology; conditions: dose 0.3-30 µM
T3 sequence (whole entry): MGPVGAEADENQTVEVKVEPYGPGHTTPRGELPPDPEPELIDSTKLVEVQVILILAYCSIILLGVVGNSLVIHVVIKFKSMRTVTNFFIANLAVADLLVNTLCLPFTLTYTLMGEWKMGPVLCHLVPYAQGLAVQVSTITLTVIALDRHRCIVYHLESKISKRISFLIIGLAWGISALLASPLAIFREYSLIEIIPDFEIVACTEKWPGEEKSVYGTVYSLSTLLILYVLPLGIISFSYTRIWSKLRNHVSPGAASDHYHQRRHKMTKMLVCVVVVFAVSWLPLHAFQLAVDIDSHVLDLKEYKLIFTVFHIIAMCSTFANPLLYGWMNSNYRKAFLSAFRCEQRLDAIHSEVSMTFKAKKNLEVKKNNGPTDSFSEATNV

COS7 [9] = assay: Allosteric antagonist activity at human NPY4R L7.36 position mutant expressed in COS7 cells co-expressing Gqi5-alpha assessed as inhibition of PP-induced Ca2+ flux by Fluo-2 AM dye based fluorescent assay; type: cell-based
How it was run: as §1

COS7 [10] = assay: Allosteric antagonist activity at human NPY4R A3.29 position mutant expressed in COS7 cells co-expressing Gqi5-alpha assessed as inhibition of PP-induced Ca2+ flux by Fluo-2 AM dye based fluorescent assay; type: cell-based
How it was run: as §1

COS7 [11] = assay: Allosteric antagonist activity at human NPY4R Q3.32 position mutant expressed in COS7 cells co-expressing Gqi5-alpha assessed as inhibition of PP-induced Ca2+ flux by Fluo-2 AM dye based fluorescent assay; type: cell-based
How it was run: as §1

COS7 [12] = assay: Allosteric antagonist activity at human NPY4R Q2.58 position mutant expressed in COS7 cells co-expressing Gqi5-alpha assessed as inhibition of PP-induced Ca2+ flux by Fluo-2 AM dye based fluorescent assay; type: cell-based
How it was run: as §1

[13] = target: T3, Neuropeptide Y receptor type 2 (Mus musculus); assay: Allosteric antagonist activity at NPY2R in mouse descending colon mucosa assessed as reduction in PYY-induced ion transport at 30 uM by electrophysiology
COS7 [14] = assay: Allosteric antagonist activity at human NPY4R T2.61 position mutant expressed in COS7 cells co-expressing Gqi5-alpha assessed as inhibition of PP-induced Ca2+ flux by Fluo-2 AM dye based fluorescent assay; type: cell-based
How it was run: as §1

[15] = target: T4, Neuropeptide Y receptor type 5 (Mus musculus) (UniProt O70342); assay: Allosteric antagonist activity at NPY5R in mouse descending colon mucosa assessed as reduction in rPP-induced ion transport at 30 uM by electrophysiology
T4 sequence (whole entry): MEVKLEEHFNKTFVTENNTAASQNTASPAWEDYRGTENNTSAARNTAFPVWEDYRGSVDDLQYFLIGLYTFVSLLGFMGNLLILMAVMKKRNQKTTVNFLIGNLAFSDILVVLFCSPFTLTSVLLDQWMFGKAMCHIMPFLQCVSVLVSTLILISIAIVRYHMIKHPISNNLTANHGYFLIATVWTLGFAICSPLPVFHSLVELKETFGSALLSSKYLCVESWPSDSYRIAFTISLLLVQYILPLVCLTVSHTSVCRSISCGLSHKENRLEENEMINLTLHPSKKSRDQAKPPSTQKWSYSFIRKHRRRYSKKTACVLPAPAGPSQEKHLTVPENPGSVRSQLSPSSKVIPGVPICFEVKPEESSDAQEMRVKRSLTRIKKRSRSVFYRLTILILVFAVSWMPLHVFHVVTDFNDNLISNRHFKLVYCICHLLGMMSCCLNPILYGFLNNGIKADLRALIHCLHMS
How it was run: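 Mouse descending colon mucosae (0.14 cm² exposed) in Ussing chambers, Krebs−Henseleit both sides, oxygenated, 37 °C, voltage-clamped at 0 mV. After stable basal Isc (20 min), DMSO (0.3%) or antagonist 300 nM–30 μM added basolaterally, then VIP 10 nM (10−15 min), then rPP 30 nM to lower Isc, then PYY 10 nM 15 min later. Isc changes pooled, mean ± SEM, N = 5.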

COS7 [16] = assay: Allosteric antagonist activity at human NPY4R Y2.64 position mutant expressed in COS7 cells co-expressing Gqi5-alpha assessed as inhibition of PP-induced Ca2+ flux by Fluo-2 AM dye based fluorescent assay; type: cell-based
How it was run: as §1

[17] = target: T1, Neuropeptide Y receptor type 1 (Mus musculus); assay: Allosteric antagonist activity at NPY1R in mouse descending colon mucosa assessed as reduction in PYY-induced ion transport at 0.3 to 30 uM by electrophysiology; conditions: dose 0.3-30 µM
[18] = target: T2, Neuropeptide Y receptor type 4; assay: Allosteric antagonist activity at […]-tagged human NPY4R expressed in COS7 cells co-expressing Gqi5-alpha assessed as inhibition of PP-induced Ca2+ flux by Fluo-2 AM dye based fluorescent assay relative to control; type: functional, cell-based; conditions: read-out: IC50
COS7 [19] = assay: Allosteric antagonist activity at human NPY4R F4.60 position mutant expressed in COS7 cells co-expressing Gqi5-alpha assessed as inhibition of PP-induced Ca2+ flux by Fluo-2 AM dye based fluorescent assay; type: cell-based
How it was run: as §1

[20] = target: T2, Neuropeptide Y receptor type 4; assay: Allosteric antagonist activity at […]-tagged human NPY4R expressed in COS7 cells co-expressing Gqi5-alpha assessed as inhibition of PP-induced inositol phosphate accumulation by IP-one assay; type: functional, cell-based; conditions: filed as allosteric antagonist
How it was run: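 IP-One Gq HTRF assay in COS7 cells stably expressing Y4R-eYFP and Δ6Gαqi4myr, 8000 cells/well seeded overnight. Compound or DMSO added, then PP stimulation in HBSS + 20 mM LiCl for 1 h at 37 °C. Cells lysed with kit antibody reagents. Emission read at 665 and 620 nm.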

T2 sequence (P50391 whole entry): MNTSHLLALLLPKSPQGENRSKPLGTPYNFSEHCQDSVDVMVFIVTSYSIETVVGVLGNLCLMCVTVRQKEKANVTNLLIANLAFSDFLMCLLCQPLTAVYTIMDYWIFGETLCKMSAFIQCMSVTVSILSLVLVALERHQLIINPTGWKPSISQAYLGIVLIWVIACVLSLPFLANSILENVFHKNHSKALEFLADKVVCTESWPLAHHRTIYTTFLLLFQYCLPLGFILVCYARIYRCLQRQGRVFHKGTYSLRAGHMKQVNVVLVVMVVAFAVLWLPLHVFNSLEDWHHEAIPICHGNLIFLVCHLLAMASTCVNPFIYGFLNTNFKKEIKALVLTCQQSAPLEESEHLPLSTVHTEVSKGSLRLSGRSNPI

## CS(=O)(=O)N1CCCC[C@H]1C(=O)Nc1nc2cc3c(cc2s1)OCCO3
[1]
  inhibition: inactive
COS7 [2]
  inhibition: inactive
[3]
  IC50: 3800 nM
[3]; filed as allosteric antagonist
  inhibition: Dose-dependent effect
COS7 [4]
  inhibition: inactive
[5]
  Kb: 380 nM
  inhibition: Dose-dependent effect
  pKb: 6.4
COS7 [6]
  inhibition: inactive
COS7 [7]
  inhibition: inactive
[8]
  inhibition: inactive
COS7 [9]
  inhibition: inactive
COS7 [10]
  inhibition: inactive
COS7 [11]
  inhibition: inactive
COS7 [12]
  inhibition: inactive
[13]
  inhibition: inactive
COS7 [14]
  inhibition: inactive
[15]
  inhibition: inactive
COS7 [16]
  inhibition: inactive
[17]
  inhibition: inactive
[18]
  IC50: 2700 nM
COS7 [19]
  inhibition: inactive
[20]
  inhibition: Active
